S100A4 MyoIIA = S100A4-myosin IIA interaction inhibition. P26447. S100A4/TAMRA-MyoIIA peptide fluorescence polarization. inhibition, % at 10.7 µM. hit rate 0.14% among 360,000. AID 652163;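 active = mean inhibition of at least 70% across replicates, with every replicate also reaching that level; inconclusive = mean inhibition reaches 70% but some replicates fall short; inactive = mean inhibition below 70%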
Target sequence (P26447 whole entry, looked up): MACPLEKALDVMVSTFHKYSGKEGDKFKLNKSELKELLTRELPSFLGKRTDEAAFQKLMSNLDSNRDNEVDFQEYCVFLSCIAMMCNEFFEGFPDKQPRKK
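assay system = human S100A4 monomer with TAMRA-labelled myosin IIA peptide | also added = labelled myosin peptide probe, 5 nM | incubation = 5 min between mix addition and reading | control set = DMSO and TFP controls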
CFTR F508del cor = CFTR F508del correction in bronchial cells; CFBE cells, YFP halide quenching; stimulated with forskolin plus potentiator P3; % fluorescence drop versus neutral controls; AID 720511; hit rate 0.36% among 350,000; activity (quench increase), % at 7.58 µM;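 active = mean added fluorescence quench of at least 8% versus neutral control, with both replicates also reaching 8%; inconclusive = only one of the mean or replicate conditions met; inactive = mean below 8% and not both replicates reaching 8%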;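 also: cells transiently co-express mutant CFTR-F508del with the halide-sensitive YFP; corrector assay measuring rescue of mutant channel to the surface after 24 h compound exposure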
FGF22 binding = shifts melting point of recombinant human FGF22; Q9HCT0; recombinant FGF22 thermal shift, SYPRO orange fluorescence; percent of sucrose octasulfate shift, DMSO zero; activity (Tm shift, normalised), % at 9.99 µM; hit rate 1.5% among 340,000; AID 651658;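 active = mean Tm shift, scaled 0 neutral to 100 positive control, at about 1.3% or above, every replicate too, limit read from the data; inconclusive = no clear call, values can overlap the other calls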
Target sequence (Q9HCT0 whole entry, looked up): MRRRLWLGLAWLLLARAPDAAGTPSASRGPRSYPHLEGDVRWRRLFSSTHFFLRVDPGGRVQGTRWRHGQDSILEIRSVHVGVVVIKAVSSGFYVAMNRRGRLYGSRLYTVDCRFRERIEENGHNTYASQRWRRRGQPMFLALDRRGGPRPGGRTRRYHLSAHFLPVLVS
dFosB act = activators of mouse delta FosB homodimer; P13346; purified delta FosB, TAMRA-CDK5 oligo fluorescence polarization; percent of positive-control signal above neutral wells; activation, % at 25 µM; hit rate 0.99% among 340,000; AID 493131;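 active = mean activation above about 17%, with every replicate also reaching it, limit read from the data, passing the limit was not always enough; inconclusive = only one of the two conditions met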
Target sequence (P13346 whole entry, looked up): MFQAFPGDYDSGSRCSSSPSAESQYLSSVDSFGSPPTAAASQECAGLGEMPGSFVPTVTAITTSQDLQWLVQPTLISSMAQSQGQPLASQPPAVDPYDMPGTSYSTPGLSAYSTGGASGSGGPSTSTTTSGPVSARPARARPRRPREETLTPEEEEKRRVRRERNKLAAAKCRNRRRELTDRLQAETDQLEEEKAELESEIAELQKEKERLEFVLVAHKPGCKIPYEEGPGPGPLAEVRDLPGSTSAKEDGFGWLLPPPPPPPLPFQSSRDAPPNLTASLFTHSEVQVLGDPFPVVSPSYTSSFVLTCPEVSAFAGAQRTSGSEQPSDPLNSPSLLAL
Of the large screens only hits and unclear results are named; the others gave an inactive call; ! = not active in a repeat. Only some compounds are listed: those with a hit (about 2.2% of all), similar ones and a draw of the others.

COc1ccc(S(=O)(=O)Nc2ccc3c(c2)C(=O)N([C@@H](C)CO)C[C@H](C)[C@H](CN(C)C(=O)CCC(F)(F)F)OCCCC[C@@H](C)O3)cc1	none (no result: dFosB act)
C/C=C/c1ccc([C@H]2[C@@H](CO)N(C(C)=O)C23CN(C(=O)c2ccccc2)C3)cc1	none (no result: dFosB act)
O=C1CCc2cc(S(=O)(=O)N3CCCCC3)cc3c2N1CCC3	S100A4 MyoIIA 73
CCOC(=O)C1CCN(C(=O)c2ccc3c(=O)n4nc(Nc5ccccc5OC)sc4nc3c2)CC1	FGF22 binding 2.4 (no result: dFosB act)
COc1cccc(OCC(=O)N(C)Cc2nc(-c3cccc(C)c3)no2)c1	none
O=C(C[C@H]1CC[C@@H](NC(=O)C2CCOCC2)[C@H](CO)O1)Nc1ccccc1	none (no result: FGF22 binding, dFosB act)
CNC(=O)CC1C(=O)N(C)C(=S)N1NC(=O)c1ccccc1 (configuration not stated)	none
C[C@H](NC(=O)C[C@@H]1C[C@@H]2c3cc(NC(=O)Nc4ccc(C(F)(F)F)cc4)ccc3O[C@@H]2[C@@H](CO)O1)c1ccccc1	S100A4 MyoIIA 85 (no result: dFosB act)
Oc1cccc(Nc2c3ccccc3nc3ccccc23)c1	dFosB act 64.9
Cc1ccc(S(=O)(=O)n2cnc3cc([N+](=O)[O-])ccc32)c(C)c1C	none (no result: S100A4 MyoIIA, CFTR F508del cor, FGF22 binding)
O=C(CC1C(=O)N(c2ccc(Cl)cc2)C(=S)N1CCc1ccncc1)Nc1ccc(F)cc1 (configuration not stated)	FGF22 binding 2.3
C[C@@H]1CN([C@@H](C)CO)S(=O)(=O)c2ccc(-c3ccccc3)cc2O[C@H]1CN(C)Cc1cccnc1	none (no result: S100A4 MyoIIA, dFosB act)
CO[C@@H]1CN(C)C(=O)c2cc(NC(=O)C3CCOCC3)ccc2OC[C@@H](C)N(CC2CC2)C[C@H]1C	none (no result: dFosB act)
CCN(CC)C(=O)C1=C(C)N(Cc2ccccc2)C(=O)C(CC(=O)NC2CC2)C1 (configuration not stated)	FGF22 binding 44 (no result: dFosB act)
Cc1ccccc1NS(=O)(=O)c1ccc2[nH]c(=O)[nH]c2c1	FGF22 binding 42.9
O=C(Nc1cccc(C(F)(F)F)c1)c1ccc(-n2cncn2)nc1	FGF22 binding 43.4
COc1ccc(-c2cc(C(=O)Nc3cccnc3Cl)no2)cc1	none
CCOC(=O)c1sc2nc(C)n(N)c(=O)c2c1C	none
COc1cc(/C=C2\SC(=S)N(NC(=O)c3ccncc3)C2=O)ccc1O	CFTR F508del cor 13, dFosB act 33
CCN1CCN(C(=S)c2ccc(OC)cc2)CC1	FGF22 binding 43
C/C=C/c1ccc([C@@H]2[C@H](CO)N(S(C)(=O)=O)[C@H]2CN(CC)C(=O)CC)cc1	none (no result: S100A4 MyoIIA, FGF22 binding, dFosB act)
COc1ccc(S(=O)(=O)Nc2ccc3c(c2)C(=O)N([C@H](C)CO)C[C@@H](C)[C@H](CN(C)S(=O)(=O)c2cccs2)OCCCC[C@H](C)O3)cc1	none (no result: dFosB act)
COc1ccc(NC(=S)NNC(=O)COc2ccc(Cl)cc2Cl)cc1	none (no result: S100A4 MyoIIA, CFTR F508del cor, FGF22 binding)
CC1(C)CC(NC(=O)c2sc3cc(Cl)ccc3c2Cl)CC(C)(C)N1	FGF22 binding 43.4
O=C(CNC(=O)c1ccc2c(c1)OCCO2)N=Nc1c(O)[nH]c2ccccc12	dFosB act 24
Cc1noc(C)c1S(=O)(=O)Nc1ccc2c(c1)C(=O)N([C@@H](C)CO)C[C@H](C)[C@H](CN(C)Cc1ccc3c(c1)OCO3)OCCCC[C@H](C)O2	none (no result: dFosB act)
O=C(C[C@H]1CC[C@H]2[C@@H](COC[C@H](O)CN2Cc2ccc(Oc3ccccc3)cc2)O1)N1CCN(c2ccccc2)CC1	none (no result: dFosB act)
COc1ccc(-c2cc(C(=O)Nc3cccnc3)no2)cc1OC	none
COCC(=O)N1CC2(CCN(Cc3ccc(Cl)cc3)CC2)c2c([nH]c3cc(OC)ccc23)[C@@H]1CO	none (no result: dFosB act)
Nc1ncccc1OCc1cccc(C(F)(F)F)c1	none
Cc1cccc(C)c1NC(=O)Cn1c(=O)c2cccn2c2ccccc21	dFosB act 29
O=C(C1CCCC1)N1CC(=O)N2[C@@H](CO)[C@H](c3ccc(C#CCc4ccccc4)cc3)[C@@H]2C1	none (no result: FGF22 binding, dFosB act)
Cc1cccnc1NS(=O)(=O)c1cccc([N+](=O)[O-])c1	none
O=C(CN1CCOCC1)NCC[C@H]1CC[C@H](NC(=O)Nc2ccc(Cl)cc2)[C@@H](CO)O1	none (no result: dFosB act)
O=C(OCC(=O)N1CCN(C(=O)c2ccco2)CC1)c1cc(S(=O)(=O)Nc2ccc(Cl)cc2)ccc1O	none
Cc1noc(C)c1S(=O)(=O)Nc1ccc2c(c1)C(=O)N([C@H](C)CO)C[C@H](C)[C@@H](CN(C)S(C)(=O)=O)OCCCC[C@H](C)O2	none (no result: dFosB act)
O=C(C[C@@H]1CC[C@@H]2[C@H](COC[C@@H](O)CN2Cc2ccccc2F)O1)NC1CCC1	none (no result: dFosB act)
Cc1c(OCC(=O)NCCCN2CCCC2=O)ccc2c3c(c(=O)oc12)CCC3	S100A4 MyoIIA active
O=C(CSc1nc2ccccc2[nH]1)NCc1ccc(F)cc1	FGF22 binding 43
CC=Cc1ccc2n(c1=O)C[C@@H]1[C@@H](CO)[C@H](C(=O)NCc3ccc4c(c3)OCO4)[C@H]2N1C(=O)CC (mixture of isomers)	none (no result: dFosB act)
Clc1ccc(-c2noc(CN3CCOCC3)n2)cc1	none (no result: FGF22 binding)
COc1ccc(C#Cc2ccc3c(c2)[C@H]2[C@H](CCN2C(=O)c2ccccc2F)[C@H](CO)N3C)cc1	none (no result: S100A4 MyoIIA, FGF22 binding, dFosB act)
O=C(Oc1ccc(/C=N/NC(=O)c2ccccc2F)cc1)c1ccccc1	dFosB act 16.7
O=C(c1ccccc1F)N(Cc1cccnc1)Cc1cc2cc3c(cc2[nH]c1=O)OCCO3	FGF22 binding 43
CCOC1=C2[C@@H](CN(S(=O)(=O)c3ccccc3)[C@H]2c2ccccc2)[C@H]2C(=O)N(c3ccccc3)C(=O)[C@H]2C1	none (no result: dFosB act)
CSc1ncccc1C(=O)Nc1nc2ccc(Oc3ccccc3)cc2s1	FGF22 binding 43, dFosB act inconclusive
O=C1C=CC(O)(c2cc(=O)c3c(O)cc(O)cc3o2)C=C1	CFTR F508del cor 16.6
Cc1ccc(C(=O)N2CCN(C(=O)c3ccc(C)cc3)C2)cc1	FGF22 binding 43
COCCCNCC(O)COc1cccc2[nH]c(C)cc12 (configuration not stated)	FGF22 binding 1.4 (no result: CFTR F508del cor)
O=S(=O)(c1ccc(-c2ccccc2)cc1)N1CCN(Cc2ccc(OCCO)cc2)CC1	none (no result: dFosB act)
Cc1ccc(Cl)cc1N1CCN(C(=O)c2cn(C)c(=O)c3c2c2ccccc2n3C)CC1	CFTR F508del cor 10
Cc1ccc(S(=O)(=O)Nc2ccc3c(c2)C(=O)N([C@H](C)CO)C[C@H](C)[C@@H](CN(C)S(=O)(=O)c2ccc(Cl)cc2)OCCCC[C@H](C)O3)cc1	FGF22 binding 31 (no result: S100A4 MyoIIA, dFosB act)

High-throughput results (PubChem)
